Reference: ChEMBL document CHEMBL1240446, “Synthesis and biological activities of novel amine-derived bis-azoles as potential antibacterial and antifungal agents” (2010)
In brackets after ≈: the same amount, converted by molar mass.

Experiments:
Format in all cases: functional
[1] = system: Candida albicans; test: Antifungal activity against Candida albicans ATCC 76615 after 24 hrs by micro-broth dilution method; conditions: ATCC 76615, 24 h
Outline: (§1)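 Broth microdilution per NCCLS. Spore suspension in sterile distilled water, taken from 1-day-old cultures on Sabouraud agar, final 1–5×10^3 spores/mL. Compounds diluted from stocks in RPMI 1640 to eleven concentrations, 0.25–256 µg/mL. Incubation 35 °C, 24 h. Growth scored visually and spectrophotometrically. MIC is the lowest concentration arresting fungal growth.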

[2] = system: Bacillus; test: Antibacterial activity against Bacillus proteus ATCC 13315 after 24 hrs by micro-broth dilution method; conditions: ATCC 13315, 24 h
Outline: (§2)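 MIC by broth microdilution following NCCLS methods. Inoculum adjusted in sterile saline to 1×10^4–1×10^5 CFU. Compounds from DMSO stocks, two-fold serial dilutions in Mueller-Hinton broth at 256 down to 0.25 µg/mL. Incubation 37 °C, 24 h. DMSO solvent control at matching dilutions. Growth read visually and spectrophotometrically. MIC is the lowest concentration arresting growth.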

[3] = system: Bacillus subtilis; test: Antibacterial activity against Bacillus subtilis ATCC 21216 after 24 hrs by micro-broth dilution method; conditions: ATCC 21216, 24 h; outline: as §2
[4] = system: Staphylococcus aureus; test: Antibacterial activity against Staphylococcus aureus ATCC 29213 after 24 hrs by micro-broth dilution method; conditions: ATCC 29213, 24 h
Outline: (§3)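 Broth microdilution per NCCLS in Mueller-Hinton broth. Inoculum adjusted in sterile saline to 1×10^4–1×10^5 CFU. Compounds taken from DMSO stocks and serially diluted two-fold to final 256–0.25 µg/mL (11 levels). Incubation 37 °C, 24 h, with a DMSO solvent control. Growth read visually and spectrophotometrically. MIC is the lowest concentration that arrests growth.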

[5] = system: Escherichia coli; test: Antibacterial activity against Escherichia coli ATCC 25922 after 24 hrs by micro-broth dilution method; conditions: ATCC 25922, 24 h; outline: as §2
[6] = system: Staphylococcus aureus; test: Antibacterial activity against methicillin-resistant Staphylococcus aureus N315 after 24 hrs by micro-broth dilution method; conditions: N315, 24 h; outline: as §3
[7] = system: Pseudomonas aeruginosa; test: Antibacterial activity against Pseudomonas aeruginosa ATCC 27853 after 24 hrs by micro-broth dilution method; conditions: ATCC 27853, 24 h; outline: as §2
[8] = system: Aspergillus fumigatus; test: Antifungal activity against Aspergillus fumigatus ATCC 96918 after 24 hrs by micro-broth dilution method; conditions: ATCC 96918, 24 h; outline: as §1

SMILES: Cl.Fc1ccc(CN(CCn2cnc3ccccc32)CCn2cnc3ccccc32)c(F)c1
- MIC [1]: > 256 µg/mL
- MIC [2]: 64 µg/mL
- MIC [3]: > 256 µg/mL
- MIC [4]: 32 µg/mL
- MIC [5]: > 256 µg/mL
- MIC [6]: 128 µg/mL
- MIC [7]: > 256 µg/mL
- MIC [8]: > 256 µg/mL

SMILES: Fc1ccc(CN(CCn2cncn2)CCn2cncn2)c(F)c1.O=[N+]([O-])O
- MIC [1]: 64 µg/mL
- MIC [2]: > 256 µg/mL
- MIC [3]: 32 µg/mL
- MIC [4]: 128 µg/mL
- MIC [5]: 128 µg/mL
- MIC [6]: > 256 µg/mL
- MIC [7]: 16 µg/mL
- MIC [8]: > 256 µg/mL

SMILES: Clc1ccc(CN(CCn2cnc3ccccc32)CCn2cnc3ccccc32)c(Cl)c1
- MIC [1]: > 256 µg/mL
- MIC [2]: 32 µg/mL (≈ 68.9 µM)
- MIC [3]: 32 µg/mL (≈ 68.9 µM)
- MIC [4]: 32 µg/mL (≈ 68.9 µM)
- MIC [5]: 128 µg/mL (≈ 276 µM)
- MIC [6]: 64 µg/mL (≈ 138 µM)
- MIC [7]: 32 µg/mL (≈ 68.9 µM)
- MIC [8]: > 256 µg/mL

SMILES: Fc1ccc(CN(CCn2ccnc2)CCn2ccnc2)c(F)c1
- MIC [1]: > 256 µg/mL
- MIC [2]: 64 µg/mL (≈ 193 µM)
- MIC [3]: 32 µg/mL (≈ 96.6 µM)
- MIC [4]: 32 µg/mL (≈ 96.6 µM)
- MIC [5]: 64 µg/mL (≈ 193 µM)
- MIC [6]: 32 µg/mL (≈ 96.6 µM)
- MIC [7]: 128 µg/mL (≈ 386 µM)
- MIC [8]: > 256 µg/mL

SMILES: Clc1ccc(CN(CCn2ccnc2)CCn2ccnc2)c(Cl)c1
- MIC [1]: 128 µg/mL (≈ 351 µM)
- MIC [2]: 32 µg/mL (≈ 87.8 µM)
- MIC [3]: 32 µg/mL (≈ 87.8 µM)
- MIC [4]: 8 µg/mL (≈ 22 µM)
- MIC [5]: 16 µg/mL (≈ 43.9 µM)
- MIC [6]: 16 µg/mL (≈ 43.9 µM)
- MIC [7]: 4 µg/mL (≈ 11 µM)
- MIC [8]: > 256 µg/mL

SMILES: Clc1ccccc1CN(CCn1ccnc1)CCn1ccnc1
- MIC [1]: > 256 µg/mL
- MIC [2]: > 256 µg/mL
- MIC [3]: > 256 µg/mL
- MIC [4]: 128 µg/mL (≈ 388 µM)
- MIC [5]: 16 µg/mL (≈ 48.5 µM)
- MIC [6]: 256 µg/mL (≈ 776 µM)
- MIC [7]: 256 µg/mL (≈ 776 µM)
- MIC [8]: > 256 µg/mL

SMILES: Clc1ccc(CN(CCn2ccnc2)CCn2ccnc2)cc1Cl.O=[N+]([O-])O
- MIC [1]: > 256 µg/mL
- MIC [2]: 32 µg/mL
- MIC [3]: 16 µg/mL
- MIC [4]: 16 µg/mL
- MIC [5]: 4 µg/mL
- MIC [6]: 16 µg/mL
- MIC [7]: 64 µg/mL
- MIC [8]: 64 µg/mL

SMILES: OCCN(CCO)Cc1ccc(Cl)cc1
- MIC [1]: > 256 µg/mL
- MIC [2]: 256 µg/mL (≈ 1110 µM)
- MIC [3]: > 256 µg/mL
- MIC [4]: > 256 µg/mL
- MIC [5]: 256 µg/mL (≈ 1110 µM)
- MIC [6]: > 256 µg/mL
- MIC [7]: 256 µg/mL (≈ 1110 µM)
- MIC [8]: > 256 µg/mL

SMILES: Clc1ccc(CN(CCn2cncn2)CCn2cncn2)c(Cl)c1
- MIC [1]: 0.25 µg/mL (≈ 0.683 µM)
- MIC [2]: 16 µg/mL (≈ 43.7 µM)
- MIC [3]: > 256 µg/mL
- MIC [4]: 64 µg/mL (≈ 175 µM)
- MIC [5]: 64 µg/mL (≈ 175 µM)
- MIC [6]: 256 µg/mL (≈ 699 µM)
- MIC [7]: 32 µg/mL (≈ 87.4 µM)
- MIC [8]: > 256 µg/mL

SMILES: OCCN(CCO)Cc1cccc(Cl)c1
- MIC [1]: > 256 µg/mL
- MIC [2]: > 256 µg/mL
- MIC [3]: > 256 µg/mL
- MIC [4]: > 256 µg/mL
- MIC [5]: > 256 µg/mL
- MIC [6]: > 256 µg/mL
- MIC [7]: > 256 µg/mL
- MIC [8]: > 256 µg/mL

SMILES: Clc1cccc(CN(CCn2ccnc2)CCn2ccnc2)c1
- MIC [1]: > 256 µg/mL
- MIC [2]: 64 µg/mL (≈ 194 µM)
- MIC [3]: 128 µg/mL (≈ 388 µM)
- MIC [4]: 64 µg/mL (≈ 194 µM)
- MIC [5]: 32 µg/mL (≈ 97 µM)
- MIC [6]: > 256 µg/mL
- MIC [7]: 32 µg/mL (≈ 97 µM)
- MIC [8]: > 256 µg/mL

SMILES: OCCN(CCO)Cc1ccc(Cl)cc1Cl
- MIC [1]: 128 µg/mL (≈ 485 µM)
- MIC [2]: 128 µg/mL (≈ 485 µM)
- MIC [3]: 256 µg/mL (≈ 969 µM)
- MIC [4]: 128 µg/mL (≈ 485 µM)
- MIC [5]: 256 µg/mL (≈ 969 µM)
- MIC [6]: 256 µg/mL (≈ 969 µM)
- MIC [7]: 128 µg/mL (≈ 485 µM)
- MIC [8]: 256 µg/mL (≈ 969 µM)

SMILES: Clc1ccc(CN(CCn2cncn2)CCn2cncn2)cc1Cl.O=[N+]([O-])O
- MIC [1]: 256 µg/mL
- MIC [2]: 0.25 µg/mL
- MIC [3]: 16 µg/mL
- MIC [4]: 16 µg/mL
- MIC [5]: 32 µg/mL
- MIC [6]: 64 µg/mL
- MIC [7]: 64 µg/mL
- MIC [8]: > 256 µg/mL

SMILES: Clc1ccccc1CN(CCn1cncn1)CCn1cncn1
- MIC [1]: > 256 µg/mL
- MIC [2]: > 256 µg/mL
- MIC [3]: > 256 µg/mL
- MIC [4]: > 256 µg/mL
- MIC [5]: 256 µg/mL (≈ 772 µM)
- MIC [6]: > 256 µg/mL
- MIC [7]: 128 µg/mL (≈ 386 µM)
- MIC [8]: > 256 µg/mL

SMILES: Cl.Fc1ccc(CN(CCn2cncn2)CCn2cncn2)c(F)c1
- MIC [1]: 32 µg/mL
- MIC [2]: 256 µg/mL
- MIC [3]: 32 µg/mL
- MIC [4]: 64 µg/mL
- MIC [5]: 64 µg/mL
- MIC [6]: > 256 µg/mL
- MIC [7]: 8 µg/mL
- MIC [8]: 256 µg/mL

SMILES: Fc1ccc(CN(CCn2cncn2)CCn2cncn2)c(F)c1
- MIC [1]: > 256 µg/mL
- MIC [2]: > 256 µg/mL
- MIC [3]: 64 µg/mL (≈ 192 µM)
- MIC [4]: 128 µg/mL (≈ 384 µM)
- MIC [5]: 64 µg/mL (≈ 192 µM)
- MIC [6]: > 256 µg/mL
- MIC [7]: 8 µg/mL (≈ 24 µM)
- MIC [8]: > 256 µg/mL

SMILES: Cl.Clc1ccc(CN(CCn2ccnc2)CCn2ccnc2)c(Cl)c1
- MIC [1]: 64 µg/mL
- MIC [2]: 32 µg/mL
- MIC [3]: 8 µg/mL
- MIC [4]: 4 µg/mL
- MIC [5]: 16 µg/mL
- MIC [6]: 8 µg/mL
- MIC [7]: 4 µg/mL
- MIC [8]: > 256 µg/mL

SMILES: Cl.Clc1ccc(CN(CCn2cncn2)CCn2cncn2)c(Cl)c1
- MIC [1]: 0.25 µg/mL
- MIC [2]: 4 µg/mL
- MIC [3]: 128 µg/mL
- MIC [4]: 16 µg/mL
- MIC [5]: 32 µg/mL
- MIC [6]: 128 µg/mL
- MIC [7]: 16 µg/mL
- MIC [8]: 128 µg/mL

SMILES: Clc1ccc(CN(CCn2ccnc2)CCn2ccnc2)c(Cl)c1.O=[N+]([O-])O
- MIC [1]: 128 µg/mL
- MIC [2]: 64 µg/mL
- MIC [3]: 16 µg/mL
- MIC [4]: 16 µg/mL
- MIC [5]: 32 µg/mL
- MIC [6]: 16 µg/mL
- MIC [7]: 4 µg/mL
- MIC [8]: > 256 µg/mL

SMILES: Fc1ccc(CN(CCn2cnc3ccccc32)CCn2cnc3ccccc32)c(F)c1.O=[N+]([O-])O
- MIC [1]: > 256 µg/mL
- MIC [2]: 128 µg/mL
- MIC [3]: > 256 µg/mL
- MIC [4]: 128 µg/mL
- MIC [5]: > 256 µg/mL
- MIC [6]: 256 µg/mL
- MIC [7]: > 256 µg/mL
- MIC [8]: > 256 µg/mL

SMILES: Clc1cccc(CN(CCn2cncn2)CCn2cncn2)c1
- MIC [1]: > 256 µg/mL
- MIC [2]: 32 µg/mL (≈ 96.4 µM)
- MIC [3]: > 256 µg/mL
- MIC [4]: 256 µg/mL (≈ 772 µM)
- MIC [5]: > 256 µg/mL
- MIC [6]: 256 µg/mL (≈ 772 µM)
- MIC [7]: 16 µg/mL (≈ 48.2 µM)
- MIC [8]: > 256 µg/mL

SMILES: OCCN(CCO)Cc1ccc(Cl)c(Cl)c1
- MIC [1]: > 256 µg/mL
- MIC [2]: 128 µg/mL (≈ 485 µM)
- MIC [3]: 128 µg/mL (≈ 485 µM)
- MIC [4]: 256 µg/mL (≈ 969 µM)
- MIC [5]: 128 µg/mL (≈ 485 µM)
- MIC [6]: > 256 µg/mL
- MIC [7]: > 256 µg/mL
- MIC [8]: > 256 µg/mL
